{
  "source": "ChEMBL document CHEMBL2021927",
  "about": "“Synthesis and evaluation of the cytotoxicities of tetraindoles: observation that the 5-hydroxy tetraindole (SK228) induces G₂ arrest and apoptosis in human breast cancer cells” (J Med Chem, 2012)",
  "key": {"[1]": {"system": "SW48", "experiment": "Selectivity ratio of IC50 for human MT10 cells to IC50 for human SW48 cells", "method_in_brief": "(§1)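 Ratio of the IC50 in normal M10 cells to the IC50 in each cancer line. […] The paper reports the fold difference as the normal-cell to tumour-cell IC50 ratio.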"}, "[2]": {"system": "MCF7", "experiment": "Growth inhibition of human MCF7 cells after 48 hrs by MTT assay", "type": "functional, cell-based", "details": "MCF7, 48 h"}, "[3]": {"system": "MDA-MB-231", "experiment": "Induction of apoptosis in human MDA-MB-231 cells assessed as increase in early apoptotic cells at 0.4 uM by annexinV propidium iodide staining-based flow cytometric analysis", "type": "functional, cell-based", "details": "TDE = time-dependent effect", "method_in_brief": "(§2)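 MDA-MB-231 cells treated with 0.4 μM, washed twice in PBS and stained with annexin V-FITC/propidium iodide. Populations scored as viable (both negative), early apoptotic (annexin V positive, PI negative) or late apoptotic/dead (both positive).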"}, "[4]": {"system": "MDA-MB-361", "experiment": "Growth inhibition of human MDA-MB-361 cells after 48 hrs by MTT assay", "type": "functional, cell-based", "details": "MDA-MB-361, 48 h"}, "[5]": {"system": "SW480", "experiment": "Selectivity ratio of IC50 for human MT10 cells to IC50 for human SW480 cells", "method_in_brief": "as §1"}, "[6]": {"system": "Detroit 551", "experiment": "Selectivity ratio of IC50 for human Detroit 551 cells to IC50 for human A549 cells"}, "[7]": {"system": "SW-620", "experiment": "Growth inhibition of human SW620 cells after 48 hrs by MTT assay", "type": "functional, cell-based", "details": "SW-620, 48 h"}, "[8]": {"system": "MCF7", "experiment": "Selectivity ratio of IC50 for human MT10 cells to IC50 for human MCF7 cells", "method_in_brief": "as §1"}, "[9]": {"system": "MDA-MB-231", "experiment": "Induction of apoptosis in human MDA-MB-231 cells assessed as caspase 3 cleavage after 24 to 48 hrs by Western blot analysis", "type": "functional, cell-based", "method_in_brief": "(§3)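 MDA-MB-231 cells treated with 0.2, 0.4 or 0.8 μM for 24 and 48 h. Attached and floating cells were lysed in RIPA-type buffer with protease inhibitors, and protein was quantified by BCA. Equal protein was run on 10%/15% SDS-PAGE and transferred to nitrocellulose. Blots were probed 1 h at room temperature for phospho-cdc2, cyclin B1, caspase-3, bak/bcl-2 or actin loading control, with HRP secondary and ECL detection.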"}, "[10]": {"system": "A549", "experiment": "Selectivity ratio of IC50 for human MT10 cells to IC50 for human A549 cells", "method_in_brief": "as §1"}, "[11]": {"system": "MDA-MB-231", "experiment": "Induction of apoptosis in human MDA-MB-231 cells assessed as DNA ladder formation at 0.4 to 1.6 uM after 48 hrs by agarose gel electrophoretic analysis", "type": "functional, cell-based", "method_in_brief": "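MDA-MB-231 cells seeded at 1 × 10^6 per dish, treated 24 h later with 0, 0.4, 0.8, 1.2 or 1.6 μM or DMSO for 48 h at 37 °C, 5% CO2. Cells lysed in TE buffer with 0.25% NP40 (pH 7.5). Lysate digested with RNase A then proteinase K, each 1 h at 37 °C. DNA resolved on 1.8% agarose gel.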"}, "[12]": {"system": "MDA-MB-231", "experiment": "Increase in cdc2 phosphorylation at Tyr15 expression in human MDA-MB-231 cells after 24 hrs by Western blot analysis", "type": "functional, cell-based", "method_in_brief": "as §3"}, "[13]": {"system": "MDA-MB-231", "experiment": "Induction of apoptosis in human MDA-MB-231 cells assessed as increase in late apoptotic cells at 0.4 uM by annexinV propidium iodide staining-based flow cytometric analysis", "type": "functional, cell-based", "details": "TDE = time-dependent effect", "method_in_brief": "as §2"}, "[14]": {"system": "MCF7", "experiment": "Ratio of IC50 for 3,3'-diindolylmethane to compound for human MCF7 cells after 48 hrs by MTT assay", "type": "functional"}, "[15]": {"system": "MDA-MB-231", "experiment": "Induction of apoptosis in human MDA-MB-231 cells assessed as bcl-2 protein level after 24 to 48 hrs by Western blot analysis", "type": "functional, cell-based", "method_in_brief": "as §3"}, "[16]": {"system": "MDA-MB-231", "experiment": "Cell cycle arrest in human MDA-MB-231 cells at accumulation at subG1 phase at 0.8 uM after 48 hrs by propidium iodide staining-based flow cytometric analysis (reference value: 3%)", "type": "functional"}, "[17]": {"system": "MDA-MB-231", "experiment": "Cell cycle arrest in human MDA-MB-231 cells at accumulation at S phase at 0.8 uM after 24 hrs by propidium iodide staining-based flow cytometric analysis (reference value: 20%)", "type": "functional"}, "[18]": {"system": "Detroit 551", "experiment": "Growth inhibition of human Detroit 551 cells after 48 hrs by MTT assay", "type": "cell-based", "details": "Detroit 551, 48 h"}, "[19]": {"system": "A549", "experiment": "Growth inhibition of human A549 cells after 48 hrs by MTT assay", "type": "functional, cell-based", "details": "A549, 48 h"}, "[20]": {"system": "MDA-MB-231", "experiment": "Antiproliferative activity against human MDA-MB-231 cells assessed as decrease in cell count at 0.1 to 0.8 uM by trypan blue dye exclusion assay", "type": "functional, cell-based", "details": "TDE = time-dependent effect", "method_in_brief": "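MDA-MB-231 cells seeded at 2 × 10^5 per well in 6-well plates, treated 24 h later in triplicate with compound (0.1–0.8 μM) or DMSO vehicle in 10% FBS DMEM/F12. Cells harvested by trypsinization at 24, 48 and 72 h, stained with 0.4% trypan blue and counted on a hemocytometer; three independent experiments.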"}, "[21]": {"system": "MDA-MB-231", "experiment": "Selectivity ratio of IC50 for human Detroit 551 cells to IC50 for human MDA-MB-231 cells"}, "[22]": {"system": "Detroit 551", "experiment": "Selectivity ratio of IC50 for human Detroit 551 cells to IC50 for human U87MG cells"}, "[23]": {"system": "MDA-MB-231", "experiment": "Cell cycle arrest in human MDA-MB-231 cells at accumulation at subG1 phase at 0.8 uM after 24 hrs by propidium iodide staining-based flow cytometric analysis (reference value: 2%)", "type": "functional"}, "[24]": {"system": "Detroit 551", "experiment": "Selectivity ratio of IC50 for human Detroit 551 cells to IC50 for human SW620 cells"}, "[25]": {"experiment": "Growth inhibition of human M10 cells after 48 hrs by MTT assay", "type": "cell-based", "details": "M10, 48 h"}, "[26]": {"system": "MDA-MB-231", "experiment": "Ratio of IC50 for cyclic tetramer to compound for human MDA-MB-231 cells after 48 hrs by MTT assay", "type": "functional"}, "[27]": {"system": "SW480", "experiment": "Selectivity ratio of IC50 for human Detroit 551 cells to IC50 for human SW480 cells"}, "[28]": {"system": "MDA-MB-231", "experiment": "Growth inhibition of human MDA-MB-231 cells after 48 hrs by MTT assay", "type": "functional, cell-based"}, "[29]": {"system": "MDA-MB-231", "experiment": "Increase in cdc2 phosphorylation at Tyr15 expression in human MDA-MB-231 cells after 48 hrs by Western blot analysis", "type": "functional, cell-based", "method_in_brief": "as §3"}, "[30]": {"experiment": "Growth inhibition of human U87MG cells after 48 hrs by MTT assay", "type": "functional, cell-based, U-87MG ATCC", "details": "U-87 MG"}, "[31]": {"system": "MDA-MB-231", "experiment": "Cell cycle arrest in human MDA-MB-231 cells at accumulation at G2/M phase at 0.8 uM after 24 hrs by propidium iodide staining-based flow cytometric analysis (reference value: 30%)", "type": "functional"}, "[32]": {"system": "MCF7", "experiment": "Ratio of IC50 for cyclic tetramer to compound for human MCF7 cells after 48 hrs by MTT assay", "type": "functional"}, "[33]": {"system": "MDA-MB-231", "experiment": "Increase in cyclin B1 expression in human MDA-MB-231 cells after 48 hrs by Western blot analysis", "type": "functional, cell-based", "method_in_brief": "as §3"}, "[34]": {"system": "MDA-MB-231", "experiment": "Selectivity ratio of IC50 for human MT10 cells to IC50 for human MDA-MB-231 cells", "method_in_brief": "as §1"}, "[35]": {"system": "MDA-MB-231", "experiment": "Cell cycle arrest in human MDA-MB-231 cells at accumulation at S phase at 0.8 uM after 48 hrs by propidium iodide staining-based flow cytometric analysis (reference value: 20%)", "type": "functional"}, "[36]": {"system": "MDA-MB-231", "experiment": "Cell cycle arrest in human MDA-MB-231 cells at accumulation at G2/M phase at 0.8 uM after 48 hrs by propidium iodide staining-based flow cytometric analysis (reference value: 32%)", "type": "functional"}},
  "note": "Activity calls are given as the source filed them. No cut-off for these calls is given here.",
  "data": [
    {"smiles": "Oc1ccc2[nH]cc(C(c3ccc(C(c4c[nH]c5ccc(O)cc45)c4c[nH]c5ccc(O)cc45)cc3)c3c[nH]c4ccc(O)cc34)c2c1", "values": [
      {"measurement": "Ratio IC50", "setting": "[1]", "result": 6.6},
      {"measurement": "IC50", "setting": "[2]", "result": 0.88, "unit": "µM"},
      {"measurement": "Activity", "setting": "[3]", "result": "tde"},
      {"measurement": "IC50", "setting": "[4]", "result": 2.07, "unit": "µM"},
      {"measurement": "Ratio IC50", "setting": "[5]", "result": 15.7},
      {"measurement": "Ratio IC50", "setting": "[6]", "result": "> 6.9"},
      {"measurement": "IC50", "setting": "[7]", "result": 0.98, "unit": "µM"},
      {"measurement": "Ratio IC50", "setting": "[8]", "result": 6.6},
      {"measurement": "Activity", "setting": "[9]", "result": "Dose-dependent effect"},
      {"measurement": "Ratio IC50", "setting": "[10]", "result": 2},
      {"measurement": "Activity", "setting": "[11]", "result": "Active"},
      {"measurement": "Activity", "setting": "[12]", "result": "Dose-dependent effect"},
      {"measurement": "Activity", "setting": "[13]", "result": "tde"},
      {"measurement": "Ratio IC50", "setting": "[14]", "result": 57},
      {"measurement": "Activity", "setting": "[15]", "result": "Dose-dependent effect"},
      {"measurement": "Activity", "setting": "[16]", "result": 21, "unit": "%"},
      {"measurement": "Activity", "setting": "[17]", "result": 23, "unit": "%"},
      {"measurement": "IC50", "setting": "[18]", "result": "> 20", "unit": "µM"},
      {"measurement": "IC50", "setting": "[19]", "result": 2.89, "unit": "µM"},
      {"measurement": "Activity", "setting": "[20]", "result": "tde"},
      {"measurement": "Ratio IC50", "setting": "[21]", "result": "> 44"},
      {"measurement": "Ratio IC50", "setting": "[22]", "result": "> 7.3"},
      {"measurement": "Activity", "setting": "[23]", "result": 6, "unit": "%"},
      {"measurement": "Ratio IC50", "setting": "[24]", "result": "> 20"},
      {"measurement": "IC50", "setting": "[25]", "result": 5.81, "unit": "µM"},
      {"measurement": "Ratio IC50", "setting": "[26]", "result": 2},
      {"measurement": "Ratio IC50", "setting": "[27]", "result": "> 54"},
      {"measurement": "inhibition", "setting": "[28]", "result": "Dose-dependent effect"},
      {"measurement": "IC50", "setting": "[28]; MDA-MB-231, 48 h", "result": 0.45, "unit": "µM"},
      {"measurement": "Activity", "setting": "[29]", "result": "Dose-dependent effect"},
      {"measurement": "IC50", "setting": "[30]", "result": 2.73, "unit": "µM"},
      {"measurement": "Activity", "setting": "[31]", "result": 40, "unit": "%"},
      {"measurement": "Ratio IC50", "setting": "[32]", "result": 2},
      {"measurement": "Activity", "setting": "[33]", "result": "Dose-dependent effect"},
      {"measurement": "Ratio IC50", "setting": "[34]", "result": 12.9},
      {"measurement": "Activity", "setting": "[35]", "result": 20, "unit": "%"},
      {"measurement": "Activity", "setting": "[36]", "result": 34, "unit": "%"}
    ]}
  ]
}
